≈ marks a conversion by molar mass, not a printed value.
Legend:
[1] = tested on: Mycobacterium tuberculosis; assay: Antimycobacterial activity against Mycobacterium tuberculosis H37Rv replicating form by alamar blue assay; assay type: functional
Method in brief: (§1)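 M. tuberculosis H37Rv (ATCC 27294) was tested, in replicating form by MABA and in nonreplicating form by LORA, following published procedures. The value is the MIC, reported as the average of three individual determinations.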

[2] = tested on: Mycobacterium tuberculosis; assay: Antimycobacterial activity against non replicating persistent form of Mycobacterium tuberculosis H37Rv after 10 days by low oxygen recovery assay; assay type: functional; conditions: 240 h; method in brief: as §1
Vero = assay: Cytotoxicity against african green monkey Vero cells after 72 hrs; assay type: cell-based; conditions: Chlorocebus sabaeus
Escherichia coli = assay: Antimicrobial activity against Escherichia coli; assay type: functional
Candida albicans = assay: Antimicrobial activity against Candida albicans; assay type: functional
[3] = tested on: Mycolicibacterium smegmatis; assay: Antimicrobial activity against Mycobacterium smegmatis; assay type: functional
Staphylococcus aureus = assay: Antimicrobial activity against Staphylococcus aureus; assay type: functional

Row | Structure (SMILES) | MIC90 [1] [µM] | MIC90 [2] [µM] | IC50 (Vero) [µM] | MIC (Escherichia coli) [µM] | MIC (Candida albicans) [µM] | MIC [3] [µM] | MIC (Staphylococcus aureus) [µM]
1 | CCOC(=O)c1cc(COc2cc(C(F)(F)F)nc3c(C(F)(F)F)cccc23)on1 | 0.9 (≈ 0.391 µg/mL) | 12.2 (≈ 5.3 µg/mL) |  |  |  |  | 
2 | CCOC(=O)c1cc(/C=C/c2ccc(C(F)(F)F)cc2)on1 | 3.9 (≈ 1.21 µg/mL) | 6.8 (≈ 2.12 µg/mL) |  |  |  |  | 
3 | CCOC(=O)c1cc(/C=C/c2ccccc2C(F)(F)F)on1 | 3.9 (≈ 1.21 µg/mL) | 12.1 (≈ 3.77 µg/mL) |  |  |  |  | 
4 | CCOC(=O)c1cc(/C=C/c2ccco2)on1 | 7.9 (≈ 1.84 µg/mL) | 50.2 (≈ 11.7 µg/mL) | > 128 |  |  |  | 
5 | CCOC(=O)c1cc(CCc2cc(O)cc(O)c2)on1 | > 128 | > 128 |  |  |  |  | 
6 | CCOC(=O)c1cc(/C=C\c2cccc(OC)n2)on1 | 27.5 (≈ 7.54 µg/mL) | 45.9 (≈ 12.6 µg/mL) |  |  |  |  | 
7 | CCOC(=O)c1cc(/C=C/c2c(Cl)ccc(C)c2F)on1 | 3.5 (≈ 1.08 µg/mL) | 7 (≈ 2.17 µg/mL) | > 128 |  |  |  | 
8 | CCOC(=O)c1cc(/C=C/c2ccccc2CC)on1 | 0.98 (≈ 0.266 µg/mL) | 2 (≈ 0.543 µg/mL) | > 128 |  |  |  | 
9 | CCCCOC(=O)c1cc(/C=C/c2ccc(OC)nc2)on1 | 2 (≈ 0.605 µg/mL) | 6.7 (≈ 2.03 µg/mL) |  |  |  |  | 
10 | CCOC(=O)c1cc(/C=C/c2ccnc3ccccc23)on1 | 0.2 (≈ 0.0589 µg/mL) | 2.6 (≈ 0.765 µg/mL) |  |  |  |  | 
11 | CCOC(=O)c1cc(/C=C/c2ccc(C)c3ccccc23)on1 | 17.3 (≈ 5.32 µg/mL) | 3.6 (≈ 1.11 µg/mL) | > 128 |  |  |  | 
12 | CCOC(=O)c1cc(/C=C/c2ccc(N3CCN(C)CC3)cc2)on1 | 15.2 (≈ 5.19 µg/mL) | 37.4 (≈ 12.8 µg/mL) |  |  |  |  | 
13 | CCOC(=O)c1cc(/C=C/c2ccc(F)cc2F)on1 | 5.3 (≈ 1.48 µg/mL) | 13.8 (≈ 3.85 µg/mL) | > 128 |  |  |  | 
14 | CCOC(=O)c1cc(/C=C/c2cc(Cl)cc(Cl)c2)on1 | 5.4 (≈ 1.69 µg/mL) | 5.9 (≈ 1.84 µg/mL) | > 128 |  |  |  | 
15 | O=C(O)c1cc(/C=C/c2cccc(C(F)(F)F)c2)on1 | > 128 | > 128 |  |  |  |  | 
16 | CCOC(=O)c1cc(/C=C/c2ccccc2)on1 | 11.7 (≈ 2.85 µg/mL) | 18 (≈ 4.38 µg/mL) |  |  |  |  | 
17 | CCCCOC(=O)c1cc(/C=C/c2ccnc3ccc(OC)cc23)on1 | 1.1 (≈ 0.388 µg/mL) | 1.8 (≈ 0.634 µg/mL) | > 128 |  |  |  | 
18 | CCOC(=O)c1cc(/C=C/c2cc(OCc3ccccc3)cc(OCc3ccccc3)c2)on1 | 6.3 (≈ 2.87 µg/mL) | 4.7 (≈ 2.14 µg/mL) | > 128 |  |  |  | 
19 | CCOC(=O)c1cc(/C=C/c2ccsc2)on1 | 1.6 (≈ 0.399 µg/mL) | 26.9 (≈ 6.71 µg/mL) | > 128 |  |  |  | 
20 | O=C(O)c1cc(/C=C/c2cccc3ccccc23)on1 | > 128 | > 128 |  |  |  |  | 
21 | CCCCCCCCOC(=O)c1cc(/C=C/c2c(Cl)cncc2Cl)on1 | 10.9 (≈ 4.33 µg/mL) | 9.2 (≈ 3.66 µg/mL) | > 128 |  |  |  | 
22 | CCCCCCC(C)OC(=O)c1cc(/C=C/c2c(Cl)cncc2Cl)on1 (stereo not given) | 8.3 (≈ 3.3 µg/mL) | 24.2 (≈ 9.61 µg/mL) | > 128 |  |  |  | 
23 | CCOC(=O)c1cc(/C=C/c2cccc(OC)c2)on1 | 3.7 (≈ 1.01 µg/mL) | 8.8 (≈ 2.4 µg/mL) | > 128 |  |  |  | 
24 | CCOC(=O)c1cc(/C=C/c2cc(F)cc(F)c2)on1 | 3.7 (≈ 1.03 µg/mL) | 8.9 (≈ 2.49 µg/mL) | > 128 |  |  |  | 
25 | CCOC(=O)c1cc(/C=C/c2ccccc2SC)on1 | 0.96 (≈ 0.278 µg/mL) | 7.8 (≈ 2.26 µg/mL) | > 128 |  |  |  | 
26 | CCOC(=O)c1cc(/C=C/c2cccc(N)c2)on1 | 7.5 (≈ 1.94 µg/mL) | 20.7 (≈ 5.35 µg/mL) | > 128 |  |  |  | 

Row | Structure (SMILES) | MIC90 [1] [µM] | MIC90 [2] [µM] | IC50 (Vero) [µM] | MIC (Escherichia coli) [µM] | MIC (Candida albicans) [µM] | MIC [3] [µM] | MIC (Staphylococcus aureus) [µM]
27 | CCOC(=O)c1cc(/C=C/c2cccc(C(C)C)c2)on1 | 3.1 (≈ 0.885 µg/mL) | 8.3 (≈ 2.37 µg/mL) | > 128 |  |  |  | 
28 | CCOC(=O)c1cc(/C=C/c2cc(OC)cc(OC)c2)on1 | 2 (≈ 0.607 µg/mL) | 3.6 (≈ 1.09 µg/mL) | > 128 |  |  |  | 
29 | CCOC(=O)c1cc(/C=C/c2ccc(OC)nc2)on1 | 1.4 (≈ 0.384 µg/mL) | 86.6 (≈ 23.8 µg/mL) | > 128 |  |  |  | 
30 | CCOC(=O)c1cc(/C=C/c2cccc(Cl)c2)on1 | 2.3 (≈ 0.639 µg/mL) | 6.7 (≈ 1.86 µg/mL) | > 128 |  |  |  | 
31 | CCOC(=O)c1cc(/C=C\c2cc(F)cc(F)c2)on1 | 29.2 (≈ 8.15 µg/mL) | 12.3 (≈ 3.43 µg/mL) | > 128 |  |  |  | 
32 | CCC(CC)OC(=O)c1cc(/C=C/c2c(Cl)cncc2Cl)on1 | 7.9 (≈ 2.81 µg/mL) | 8.9 (≈ 3.16 µg/mL) | > 128 |  |  |  | 
33 | CCOC(=O)c1cc(/C=C/c2cccc(C(F)(F)F)c2)on1 | 0.73 (≈ 0.227 µg/mL) | 21.1 (≈ 6.57 µg/mL) | > 128 | > 100 | > 100 | > 100 | > 100
34 | CCOC(=O)c1cc(/C=C/c2cccc(C)c2)on1 | 6.5 (≈ 1.67 µg/mL) | 7.4 (≈ 1.9 µg/mL) | > 128 |  |  |  | 
35 | CCOC(=O)c1cc(/C=C/c2cccc3ccccc23)on1 | 1.6 (≈ 0.469 µg/mL) | 4 (≈ 1.17 µg/mL) | > 128 |  |  |  | 
36 | Clc1cncc(Cl)c1/C=C/c1ccno1 | > 128 | > 128 |  |  |  |  | 
37 | CCOC(=O)c1cc(/C=C/c2c(Cl)cccc2Cl)on1 | 2.5 (≈ 0.78 µg/mL) | 3.5 (≈ 1.09 µg/mL) |  |  |  |  | 
38 | CCOC(=O)c1cc(CCc2cccc(C(F)(F)F)c2)on1 | 14.2 (≈ 4.45 µg/mL) | 15.6 (≈ 4.89 µg/mL) |  |  |  |  | 
39 | CCOC(=O)c1cc(/C=C/c2ccc(OC)cc2F)on1 | 3.8 (≈ 1.11 µg/mL) | 10.7 (≈ 3.12 µg/mL) |  |  |  |  | 
40 | CCOC(=O)c1cc(/C=C/c2cccc(O)c2)on1 | 7.8 (≈ 2.02 µg/mL) | 28.7 (≈ 7.44 µg/mL) | > 128 |  |  |  | 
41 | O=C(OCCCC1CCCC1)c1cc(/C=C/c2c(Cl)cncc2Cl)on1 | 7.3 (≈ 2.89 µg/mL) | 9.3 (≈ 3.68 µg/mL) |  |  |  |  | 
42 | CCOC(=O)c1cc(/C=C/c2cccc(OC)n2)on1 | 3.8 (≈ 1.04 µg/mL) | 16 (≈ 4.39 µg/mL) |  |  |  |  | 
43 | CCOC(=O)c1cc(/C=C\c2cccc([N+](=O)[O-])c2)on1 | 5.4 (≈ 1.56 µg/mL) | 10.9 (≈ 3.14 µg/mL) | > 128 |  |  |  | 
44 | CCOC(=O)c1cc(/C=C/c2c(Cl)cncc2Cl)on1 | 0.59 (≈ 0.185 µg/mL) | 5.1 (≈ 1.6 µg/mL) | > 128 | > 100 | > 100 | 94.4 (≈ 29.6 µg/mL) | > 100
45 | CCCCOC(=O)c1cc(/C=C/c2cccc(OC)c2)on1 | 1.8 (≈ 0.542 µg/mL) | 7.6 (≈ 2.29 µg/mL) |  |  |  |  | 
46 | CCOC(=O)c1cc(/C=C/c2ccnc3ccc(OC)cc23)on1 | 0.4 (≈ 0.13 µg/mL) | 1.1 (≈ 0.357 µg/mL) |  |  |  |  | 
47 | CCOC(=O)c1cc(/C=C/c2cccc([N+](=O)[O-])c2)on1 | 1.2 (≈ 0.346 µg/mL) | 5.1 (≈ 1.47 µg/mL) | > 128 |  |  |  | 
48 | CCOC(=O)c1cc(/C=C/c2ccncc2)on1 | 15.5 (≈ 3.79 µg/mL) | 52.4 (≈ 12.8 µg/mL) | > 128 |  |  |  | 
49 | NNC(=O)c1ccncc1 [ISONIAZID] | 0.84 (≈ 0.115 µg/mL) | > 128 | 128 |  |  |  | 
50 | COc1c(N2C[C@@H]3CCCN[C@@H]3C2)c(F)cc2c(=O)c(C(=O)O)cn(C3CC3)c12 [MOXIFLOXACIN] | 0.46 (≈ 0.185 µg/mL) | > 128 |  |  |  |  | 
51 | CO[C@H]1/C=C/O[C@@]2(C)Oc3c(C)c(O)c4c(O)c(c(/C=N/N5CCN(C)CC5)c(O)c4c3C2=O)NC(=O)/C(C)=C\C=C\[C@H](C)[C@H](O)[C@@H](C)[C@@H](O)[C@@H](C)[C@H](OC(C)=O)[C@@H]1C [RIFAMPIN] | 0.1 (≈ 0.0823 µg/mL) | 1.9 (≈ 1.56 µg/mL) |  |  |  |  | 
